Source: ChEMBL document CHEMBL2417414, “Total synthesis and biological evaluation of clavaminol-G and its analogs” (Eur J Med Chem, 2013)
≈ marks a conversion by molar mass, not a printed value.

Experiments:
A549 = test: Cytotoxicity against human A549 cells by MTT assay; type: functional, cell-based
Summary of the method: (§1)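 MTT assay on ATCC lines: A549 (CCL-185, alveolar adenocarcinoma), HeLa (CCL-2, cervical), MDA-MB-231 (HTB-26) and MCF7 (HTB-22, breast adenocarcinoma). IC50 calculated from absorbance dose–response curves. Values are the average of two independent experiments.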

HeLa = test: Cytotoxicity against human HeLa cells by MTT assay; type: functional, cell-based; summary of the method: as §1
MCF7 = test: Cytotoxicity against human MCF7 cells by MTT assay; type: functional, cell-based; summary of the method: as §1
MDA-MB-231 = test: Cytotoxicity against human MDA-MB-231 cells by MTT assay; type: functional, cell-based; summary of the method: as §1
Micrococcus luteus = test: Antibacterial activity against Micrococcus luteus MTCC 2470 after 24 hrs by well diffusion method; type: functional; conditions: MTCC 2470, 24 h
Summary of the method: (§2)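 MTCC strains spread on Mueller-Hinton agar plates with 0.1 mL of suspension at 1.5 × 10^8 CFU/mL (0.5 McFarland). Neomycin served as the antibacterial control, fluconazole and miconazole as antifungal controls, and DMSO as the negative control. Plates incubated 24 h at 30 °C. MIC was taken as the lowest amount giving an inhibition zone. Duplicates, mean reported.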

Nakaseomyces glabratus = test: Antifungal activity against Candida glabrata MTCC 3019 after 24 hrs by well diffusion method; type: functional; conditions: MTCC 3019, 24 h; summary of the method: as §2
Candida albicans [1] = test: Antifungal activity against Candida albicans MTCC 854 after 24 hrs by well diffusion method; type: functional; conditions: MTCC 854, 24 h
Summary of the method: (§3)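 Agar well diffusion on Mueller-Hinton agar seeded with 0.1 mL of suspension at 1.5 × 10^8 CFU/mL (0.5 McFarland). Fluconazole and miconazole served as positive controls, DMSO as negative control. Plates incubated 24 h at 30 °C. MIC taken as the lowest amount giving an inhibition zone; duplicates, mean reported.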

Candida albicans [2] = test: Antifungal activity against Candida albicans MTCC 7315 after 24 hrs by well diffusion method; type: functional; conditions: MTCC 7315, 24 h; summary of the method: as §3
Candida albicans [3] = test: Antifungal activity against Candida albicans MTCC 3018 after 24 hrs by well diffusion method; type: functional; conditions: MTCC 3018, 24 h; summary of the method: as §3
Candida albicans [4] = test: Antifungal activity against Candida albicans MTCC 4748 after 24 hrs by well diffusion method; type: functional; conditions: MTCC 4748, 24 h; summary of the method: as §3
Pseudomonas aeruginosa = test: Antibacterial activity against Pseudomonas aeruginosa MTCC 2453 after 24 hrs by well diffusion method; type: functional; conditions: MTCC 2453, 24 h; summary of the method: as §2
Candida albicans [5] = test: Antifungal activity against Candida albicans MTCC 1637 after 24 hrs by well diffusion method; type: functional; conditions: MTCC 1637, 24 h; summary of the method: as §3
Pichia sporocuriosa = test: Antifungal activity against Issatchenkia hanoiensis MTCC 4755 after 24 hrs by well diffusion method; type: functional; conditions: MTCC 4755, 24 h; summary of the method: as §2
Candida albicans [6] = test: Antifungal activity against Candida albicans MTCC 3958 after 24 hrs by well diffusion method; type: functional; conditions: MTCC 3958, 24 h; summary of the method: as §3
Escherichia coli = test: Antibacterial activity against Escherichia coli MTCC 739 after 24 hrs by well diffusion method; type: functional; conditions: MTCC 739, 24 h; summary of the method: as §2
Pichia kudriavzevii = test: Antifungal activity against Issatchenkia orientalis MTCC 3020 after 24 hrs by well diffusion method; type: functional; conditions: MTCC 3020, 24 h; summary of the method: as §2
Raoultella planticola = test: Antibacterial activity against Klebsiella planticola MTCC 530 after 24 hrs by well diffusion method; type: functional; conditions: MTCC 530, 24 h; summary of the method: as §2
Candida albicans [7] = test: Antifungal activity against Candida albicans MTCC 3017 after 24 hrs by well diffusion method; type: functional; conditions: MTCC 3017, 24 h; summary of the method: as §3
Candida parapsilosis = test: Antifungal activity against Candida parapsilosis MTCC 1744 after 24 hrs by well diffusion method; type: functional; conditions: Lodderomyces parapsilosis, MTCC 1744, 24 h; summary of the method: as §2
Staphylococcus aureus [8] = test: Antibacterial activity against Staphylococcus aureus MLS16 MTCC 2940 after 24 hrs by well diffusion method; type: functional; conditions: MLS16 MTCC 2940, 24 h; summary of the method: as §2
Bacillus subtilis = test: Antibacterial activity against Bacillus subtilis MTCC 121 after 24 hrs by well diffusion method; type: functional; conditions: MTCC 121, 24 h; summary of the method: as §2
Candida albicans [9] = test: Antifungal activity against Candida albicans MTCC 183 after 24 hrs by well diffusion method; type: functional; conditions: MTCC 183, 24 h; summary of the method: as §3
[Candida] aaseri = Antifungal activity against Candida aaseri MTCC 1962 after 24 hrs by well diffusion method; type: functional; conditions: Yamadazyma aaseri, MTCC 1962, 24 h; summary of the method: as §2
Staphylococcus aureus [10] = test: Antibacterial activity against Staphylococcus aureus MTCC 96 after 24 hrs by well diffusion method; type: functional; conditions: MTCC 96, 24 h; summary of the method: as §2
[11] = Homo sapiens, A549, read-out: IC50
[12] = Homo sapiens, HeLa, read-out: IC50
[13] = Homo sapiens, MCF7, read-out: IC50
[14] = Homo sapiens, MDA-MB-231, read-out: IC50

| Structure (SMILES) | IC50 (MCF7; mcf7) | IC50 (MDA-MB-231; mda-mb-231) | IC50 (A549; [11]) [µM] | MIC (Nakaseomyces glabratus) [µg/mL] | MIC (Candida albicans [1]) [µg/mL] | IC50 (HeLa; [12]) [µM] | MIC (Candida albicans [2]) [µg/mL] | MIC (Candida albicans [3]) [µg/mL] | IC50 (MCF7; [13]) [µM] | MIC (Candida albicans [4]) [µg/mL] | MIC (Candida albicans [5]) [µg/mL] | MIC (Pichia sporocuriosa) [µg/mL] | MIC (Candida albicans [6]) [µg/mL] | MIC (Pichia kudriavzevii) [µg/mL] | IC50 (MDA-MB-231; [14]) [µM] | MIC (Candida albicans [7]) [µg/mL] | MIC (Candida parapsilosis) [µg/mL] | MIC (Candida albicans [9]) [µg/mL] | MIC ([Candida] aaseri) [µg/mL] | other results |
| --- | --- | --- | --- | --- | --- | --- | --- | --- | --- | --- | --- | --- | --- | --- | --- | --- | --- | --- | --- | --- |
| NCC(O)CCCCCCCCC(=O)O (stereo not drawn) | Not Active | Not Active | – | – | – | – | – | – | – | – | – | – | – | – | – | – | – | – | – | IC50 (A549; a549): Not Active; IC50 (HeLa; hela): Not Active |
| CCCCCCCCCC(O)CN (stereo not drawn) | – | – | 6.78 | 18.8 (≈ 100 µM) | 18.8 (≈ 100 µM) | 4.36 | 18.8 (≈ 100 µM) | 18.8 (≈ 100 µM) | 3.88 | 18.8 (≈ 100 µM) | 18.8 (≈ 100 µM) | 18.8 (≈ 100 µM) | 18.8 (≈ 100 µM) | 18.8 (≈ 100 µM) | 4.02 | 18.8 (≈ 100 µM) | 18.8 (≈ 100 µM) | 18.8 (≈ 100 µM) | 18.8 (≈ 100 µM) | MIC (Micrococcus luteus): 18.8 µg/mL (≈ 100 µM); MIC (Pseudomonas aeruginosa): 18.8 µg/mL (≈ 100 µM); MIC (Escherichia coli): 18.8 µg/mL (≈ 100 µM); MIC (Raoultella planticola): 18.8 µg/mL (≈ 100 µM); MIC (Staphylococcus aureus [8]): 18.8 µg/mL (≈ 100 µM); MIC (Bacillus subtilis): 18.8 µg/mL (≈ 100 µM); MIC (Staphylococcus aureus [10]): 18.8 µg/mL (≈ 100 µM) |
| NCC(O)CCCCCCCCCO (stereo not drawn) | Not Active | Not Active | 16.2 | – | – | 8.79 | – | – | – | – | – | – | – | – | – | – | – | – | – | – |
| COC(=O)CCCCCCCCC(O)CN (stereo not drawn) | – | – | 7.89 | – | – | 3.59 | – | – | 10.2 | – | – | – | – | – | 29.8 | – | – | – | – | – |
| COc1cccc2c1C(=O)c1c(O)c3c(c(O)c1C2=O)C[C@@](O)(C(=O)CO)C[C@@H]3O[C@H]1C[C@H](N)[C@H](O)[C@H](C)O1 [DOXORUBICIN] | – | – | – | – | – | – | – | – | 1.05 | – | – | – | – | – | 0.5 | – | – | – | – | – |
| CCCCCCCCCC(O)CNC(C)=O (stereo not drawn) | Not Active | Not Active | – | – | – | – | – | – | – | – | – | – | – | – | – | – | – | – | – | IC50 (A549; a549): Not Active; IC50 (HeLa; hela): Not Active |
| OC(Cn1cncn1)(Cn1cncn1)c1ccc(F)cc1F [FLUCONAZOLE] | – | – | – | 75 (≈ 245 µM) | 37.5 (≈ 122 µM) | – | 37.5 (≈ 122 µM) | 37.5 (≈ 122 µM) | – | 37.5 (≈ 122 µM) | 75 (≈ 245 µM) | 75 (≈ 245 µM) | 75 (≈ 245 µM) | 150 (≈ 490 µM) | – | 75 (≈ 245 µM) | 18.8 (≈ 61.2 µM) | 37.5 (≈ 122 µM) | 37.5 (≈ 122 µM) | – |
| Clc1ccc(COC(Cn2ccnc2)c2ccc(Cl)cc2Cl)c(Cl)c1 (stereo not drawn) [MICONAZOLE] | – | – | – | 9.37 (≈ 22.5 µM) | 9.37 (≈ 22.5 µM) | – | 9.37 (≈ 22.5 µM) | 9.37 (≈ 22.5 µM) | – | 9.37 (≈ 22.5 µM) | 9.37 (≈ 22.5 µM) | 9.37 (≈ 22.5 µM) | 9.37 (≈ 22.5 µM) | 9.37 (≈ 22.5 µM) | – | 9.37 (≈ 22.5 µM) | 9.37 (≈ 22.5 µM) | 9.37 (≈ 22.5 µM) | 9.37 (≈ 22.5 µM) | – |
